Laboratory results reported in ChEMBL document CHEMBL1165950, “Design and synthesis of new potent anticancer pyrazoles with high FLT3 kinase inhibitory selectivity” (Bioorg Med Chem, 2010).

Tests used:
Type in all cases: functional
A498 = assay: Cytotoxicity against human A498 cells assessed as cell growth at 10 uM; settings: read-out: Activity
Outline: (§1)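 Single-dose NCI-60 screen at 10 µM. Cells were grown in RPMI 1640 with 5% FBS and 2 mM L-glutamine, then treated for 48 h at 37 °C. Protein was measured by SRB staining with absorbance at 515 nm. Percentage growth was recorded, and inhibition percentage was calculated as 100 minus growth percentage.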

SNB-19 = assay: Cytotoxicity against human SNB19 cells assessed as cell growth at 10 uM; settings: read-out: Activity
Outline: (§2)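 NCI-60 screen: cells grown in RPMI 1640 with 5% FBS and 2 mM L-glutamine, plated at 5000–40,000 cells/well according to doubling time, and preincubated 24 h at 37 °C, 5% CO2. The single 10 µM dose (DMSO stock) was added, then incubated 48 h. Cells were TCA-fixed and stained with 0.4% SRB, read at 515 nm, and growth % calculated against time-zero and control plates.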

NCI/ADR-RES = assay: Cytotoxicity against human NCI/ADR-RES cells assessed as cell growth at 10 uM; settings: read-out: Activity; outline: as §2
OVCAR-5 = assay: Cytotoxicity against human OVCAR5 cells assessed as cell growth at 10 uM; settings: read-out: Activity; outline: as §2
786-0 = assay: Cytotoxicity against human 786-0 cells assessed as cell growth at 10 uM; settings: read-out: Activity; outline: as §1
RXF 393 = assay: Cytotoxicity against human RXF393 cells assessed as cell growth at 10 uM; settings: read-out: Activity; outline: as §2
NCI-H522 = assay: Cytotoxicity against human NCI-H522 cells assessed as cell growth at 10 uM; settings: read-out: Activity; outline: as §2
ACHN = assay: Cytotoxicity against human ACHN cells assessed as cell growth at 10 uM; settings: read-out: Activity; outline: as §1
MOLT-4 = assay: Cytotoxicity against human MOLT4 cells assessed as cell growth at 10 uM; settings: read-out: Activity; outline: as §2
M14 = assay: Cytotoxicity against human M14 cells assessed as cell growth at 10 uM; settings: read-out: Activity; outline: as §2
MDA-MB-435 = assay: Cytotoxicity against human MDA-MB-435 cells assessed as cell growth at 10 uM; settings: read-out: Activity; outline: as §2
LOX IMVI = assay: Cytotoxicity against human LOXIMVI cells assessed as cell growth at 10 uM; settings: read-out: Activity; outline: as §2
SK-MEL-28 = assay: Cytotoxicity against human SK-MEL-28 cells assessed as cell growth at 10 uM; settings: read-out: Activity; outline: as §2
UACC-257 = assay: Cytotoxicity against human UACC257 cells assessed as cell growth at 10 uM; settings: read-out: Activity; outline: as §2
UO-31 = assay: Cytotoxicity against human UO31 cells assessed as cell growth at 10 uM; settings: read-out: Activity; outline: as §2
SF-539 = assay: Cytotoxicity against human SF539 cells assessed as cell growth at 10 uM; settings: read-out: Activity; outline: as §2
K562 = assay: Cytotoxicity against human K562 cells assessed as cell growth at 10 uM; settings: read-out: Activity; outline: as §1
PC-3 = assay: Cytotoxicity against human PC3 cells assessed as cell growth at 10 uM; settings: read-out: Activity; outline: as §2
OVCAR-3 = assay: Cytotoxicity against human OVCAR-3 cells assessed as cell growth at 10 uM; settings: read-out: Activity; outline: as §2
[1] = Growth inhibition of human NCI60 cells at 10 uM after 48 hrs by sulforhodamine B assay relative to control; settings: NCI60, 48 h, read-out: GI
Outline: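 Single-dose NCI screen at 10 µM across the 60-line panel, 48 h exposure at 37 °C after a 24 h preincubation. Adherent cells were fixed with cold TCA and stained with 0.4% SRB, and absorbance was read at 515 nm. Inhibition % was taken as 100 minus growth %, and the mean across all lines was reported.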

COLO 205 = assay: Cytotoxicity against human COLO205 cells assessed as cell growth at 10 uM; settings: read-out: Activity; outline: as §1
SF-268 = assay: Cytotoxicity against human SF268 cells assessed as cell growth at 10 uM; settings: read-out: Activity; outline: as §2
NCI-H460 = assay: Cytotoxicity against human NCI-H460 cells assessed as cell growth at 10 uM; settings: read-out: Activity; outline: as §2
T47D = assay: Cytotoxicity against human T47D cells assessed as cell growth at 10 uM; settings: read-out: Activity; outline: as §2
DU-145 = assay: Cytotoxicity against human DU145 cells assessed as cell growth at 10 uM; settings: read-out: Activity; outline: as §1
[2] = Cytotoxicity against human Hs 578T cells assessed as cell growth at 10 uM; settings: read-out: Activity; outline: as §1
IGROV-1 = assay: Cytotoxicity against human IGROV1 cells assessed as cell growth at 10 uM; settings: read-out: Activity; outline: as §1
SN12C = assay: Cytotoxicity against human SN12C cells assessed as cell growth at 10 uM; settings: read-out: Activity; outline: as §2
OVCAR-8 = assay: Cytotoxicity against human OVCAR8 cells assessed as cell growth at 10 uM; settings: read-out: Activity; outline: as §2
OVCAR-4 = assay: Cytotoxicity against human OVCAR4 cells assessed as cell growth at 10 uM; settings: read-out: Activity; outline: as §2

Q: Which growth at 10 µM (A498) does the source give for COc1cc(C)cc(-c2nn(CC#N)cc2-c2ccnc(-c3ccc(C#N)cc3)c2)c1 here?
A: 82.2%

Q: And the growth at 10 µM (SNB-19)?
A: 79.1%

Q: And the growth at 10 µM (NCI/ADR-RES)?
A: 76.8%

Q: And the growth at 10 µM (OVCAR-5)?
A: 97.9%

Q: What about the growth at 10 µM (786-0) of the same molecule?
A: 96.5%

Q: What about the growth at 10 µM (RXF 393) of the same molecule?
A: 76.5%

Q: What about the growth at 10 µM (NCI-H522) of the same molecule?
A: 70.4%

Q: What about the growth at 10 µM (ACHN) of the same molecule?
A: 81.4%

Q: And the growth at 10 µM (MOLT-4)?
A: 71.8%

Q: And the growth at 10 µM (M14)?
A: 104%

Q: What about the growth at 10 µM (MDA-MB-435) of the same molecule?
A: 102%

Q: And the growth at 10 µM (LOX IMVI)?
A: 80.7%

Q: What about the growth at 10 µM (SK-MEL-28) of the same molecule?
A: 104%

Q: What about the growth at 10 µM (UACC-257) of the same molecule?
A: 89.8%

Q: And the growth at 10 µM (UO-31)?
A: 64.2%

Q: What about the growth at 10 µM (SF-539) of the same molecule?
A: 89.1%

Q: What about the growth at 10 µM (K562) of the same molecule?
A: 82%

Q: What about the growth at 10 µM (PC-3) of the same molecule?
A: 85.9%

Q: What about the growth at 10 µM (OVCAR-3) of the same molecule?
A: 102%

Q: What about the inhibition of growth at 10 µM [1] of the same molecule?
A: 14.4%

Q: What about the growth at 10 µM (COLO 205) of the same molecule?
A: 95.8%

Q: What about the growth at 10 µM (SF-268) of the same molecule?
A: 106%

Q: What about the growth at 10 µM (NCI-H460) of the same molecule?
A: 104%

Q: And the growth at 10 µM (T47D)?
A: 37.6%

Q: What about the growth at 10 µM (DU-145) of the same molecule?
A: 109%

Q: And the growth at 10 µM [2]?
A: 93.4%

Q: What about the growth at 10 µM (IGROV-1) of the same molecule?
A: 90.9%

Q: And the growth at 10 µM (SN12C)?
A: 85.1%

Q: What about the growth at 10 µM (OVCAR-8) of the same molecule?
A: 84.2%

Q: And the growth at 10 µM (OVCAR-4)?
A: 76.2%
